OX1R antag-1: human HCRTR1 antagonism; CHO/OX1R cells, Fluo-8 calcium fluorescence, orexin A; inhibition, % at 5 µM; actives 0.43% (n = 330,000);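 active = inhibition above its plate's threshold, mean inhibition of all tested compounds on the plate plus 3 SD, cut at about 37% in these data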;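 also: 0% = orexin A challenge wells and 100% = SB-334867-A antagonist wells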
Target sequence (O43613 whole entry, looked up): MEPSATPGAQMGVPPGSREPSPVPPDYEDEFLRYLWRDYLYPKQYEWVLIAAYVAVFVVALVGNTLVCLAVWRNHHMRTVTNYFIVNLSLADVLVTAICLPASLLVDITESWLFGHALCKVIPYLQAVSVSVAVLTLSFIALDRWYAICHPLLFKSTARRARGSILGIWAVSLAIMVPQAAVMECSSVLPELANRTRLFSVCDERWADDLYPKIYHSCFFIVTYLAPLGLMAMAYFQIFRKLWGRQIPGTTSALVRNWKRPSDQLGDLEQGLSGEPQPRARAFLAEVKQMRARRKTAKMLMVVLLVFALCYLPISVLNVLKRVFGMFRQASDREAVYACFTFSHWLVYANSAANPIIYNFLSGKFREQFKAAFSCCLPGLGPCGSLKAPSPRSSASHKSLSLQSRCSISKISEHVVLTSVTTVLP
CHO parental Ca: counter-screen for OX1R antagonists: effect in parental CHO cells; AID 463079; actives 0.63% (n = 330,000); inhibition, % at 5.6 µM; parental CHO-K1, ATP-induced calcium, Fluo-8 fluorescence;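 active = inhibition above that plate's mean sample inhibition plus 3 SD, cut at about 26% in these data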;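 also: 0% = ATP-challenged DMSO wells and 100% = DMSO wells without ATP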
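Test system: parental CHO cells; detection: calcium-sensitive Fluo-8 fluorescence; evaluation: percent inhibition of calcium signal; also added: ATP as calcium-mobilizing challenge; repeats: one well per compound; control set: ATP-challenged DMSO wells low, unchallenged DMSO wells high; compound: single nominal dose of 5.6 µM per compound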
TAAR1 antagonist: antagonists of human TAAR1; CHO RD-HGA16 TAAR1, Fluo-8 calcium fluorescence, antagonist; inhibition, % at 3 µM; actives 1.5% (n = 360,000); AID 624466;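 active = inhibition above a per-plate cutoff, the mean inhibition of test compounds on that plate plus 3 SD, cut at about 49% in these data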;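 also: 0% = DMSO plus EC80 beta-PEA response and 100% = DMSO alone without agonist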
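System: RD-HGA16 CHO cells with stable hTAAR1 and Gα16 | Probe or stimulus: EC80 β-phenethylamine stimulus | Dosing: 3 µM, single point | Times: Dye loading 75 min at 37 °C, then 30 min room temperature | Measured by: Fluo-8 calcium-sensitive fluorescence | Read-out basis: % inhibition of agonist calcium response | Replicates: n of 1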
NTR1 ag: agonists of human neurotensin receptor NTR1; P30989; NTR1-U2OS beta-arrestin-GFP spot imaging, agonist mode; activation, % at 20 µM; actives 0.17% (n = 330,000);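 active = activation at or above 40% of the spot to cytoplasm intensity ratio, with at least 20 cells analyzed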;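 also: 0% = DMSO without peptide and 100% = 100 nM NTR1 peptide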
TAAR1 ag: human TAAR1 agonism; CHO RD-HGA16 TAAR1, Fluo-8 calcium fluorescence; vehicle wells 0%, saturating PEA agonist 100%; activation, % at 3 µM; actives 0.99% (n = 360,000); AID 624467;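 active = activation above the mean activation of all test compounds in the run plus 3 SD, cut at about 38% in these data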
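Assay system – CHO-derived RD-HGA16 cells with stable Gα16 and human TAAR1 · Compound dosing – one-point dosing at 3 µM (nominal) · Incubation – 17-24 h seeding, 75 min 37 °C dye, 30 min RT · Measured by – kinetic Fluo-8 calcium fluorescence · Control set – DMSO vehicle as 0%, PEA at EC100 as 100% · Repeats – single well for each compound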
OX1R antag-2: OX1R (human) antagonism | actives 1.8% (n = 330,000) | OX1R-expressing cells, FRET antagonist read-out | O43613 | inhibition, % at 6.6 µM | AID 485270; in the data active = inhibition mostly above about 38%, no sharp cut-off; inactive = mostly below about 40%;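 also: 0% = agonist challenge alone and 100% = reference antagonist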
The depositor's hits bear a star; nt = not tested or not shown. This is a sample that favours compounds with a hit; in the whole collection about 4% have one here.

SMILES	OX1R antag-1	CHO parental Ca	TAAR1 antagonist	NTR1 ag	TAAR1 ag	OX1R antag-2
COc1ccc(NC(=O)N(C)C[C@H]2Oc3ccc(NC(=O)c4ccncc4)cc3C(=O)N([C@H](C)CO)C[C@@H]2C)cc1	-21	-4	-9	-3	14	5
Cc1ccc(NC(=O)C(C)N=C2NS(=O)(=O)c3ccccc32)cc1F (stereo not given)	-23	2	1	-1	6	5
COc1ccccc1CNS(=O)(=O)c1ccc(F)cc1Br	nt	nt	-22	nt	3	nt
O=C(CSc1ccccc1)Nc1ccc(Cl)c(S(=O)(=O)N2CCOCC2)c1	12	-10	13	2	7	40*
Cc1cccc(C(=O)OC(C)C(=O)N2CCN(Cc3ccccc3)CC2)c1 (stereo not given)	nt	nt	-16	-2	0	nt
COCc1[nH]nc2c1C(c1cc(OC)c(O)c(OC)c1)C(C#N)=C(N)O2 (stereo not given)	-6	-6	-8	-1	14	76*
Cc1cc(C)nc(-n2nc(C)cc2NC(=O)CN2CCc3ccccc3C2)n1	-28	-30	0	10	43*	12
COc1cc(CNCC(O)c2ccccc2)ccc1OCc1ccc(Cl)nc1 (stereo not given)	-15	-22	-11	0	39*	5
CC(=O)NCCNc1ccc([N+](=O)[O-])cc1C#N	5	6	-4	0	1	67*
CCCCS(=O)(=O)N1CCN(C(=O)C(=O)c2cccc(C(F)(F)F)c2)CC1	nt	nt	-27	nt	1	nt
COc1ccc(-c2cn[nH]c2-c2ccc(OCc3ccc([N+](=O)[O-])cc3)cc2O)cc1OC	5	-6	29	19	-1	30
COc1ccccc1NC(=O)COC(=O)c1oc2ccccc2c1C	-1	-30	4	4	-1	51*
Cc1nnc2n1N=CC=C(c1ccccc1)S2	-4	-9	5	-1	8	54*
NC(=O)c1cc([N+](=O)[O-])ccc1NCc1ccc(O)cc1	0	2	-3	-3	12	41
CCN(CC(=O)Nc1ccc2c(c1)OCCO2)C(=O)/C=C/c1cc(Br)ccc1OC	nt	nt	-31	nt	0	nt
C[C@H](CO)N1C[C@H](C)[C@@H](CN(C)S(C)(=O)=O)OCc2cn(nn2)CCCC1=O	nt	nt	8	nt	0	nt
Cc1ccc(CNC(=O)c2cc3c(C)nc4ccccc4c3o2)cc1	-22	24	28	1	0	57*
O=C(Nc1nc(-c2ccccc2)c(C(=O)c2ccccc2)s1)c1ccc(S(=O)(=O)N2CCCC2)cc1	-9	-11	-9	4	11	17
O=C(NCc1ccc(Cl)cc1)c1cccc2c1C(=O)N(CC1CCCO1)C2 (stereo not given)	-23	-14	-7	5	0	5
CC(=O)c1ccc(OCc2ccc(C(=O)c3ccccc3)cc2)cc1	22	49*	32	1	7	43
COC(=O)N/N=C/c1ccc([N+](=O)[O-])o1	-13	-7	-7	1	6	56*
O=C(CN1C2CCCC1CC(NC(=O)c1ccccc1)C2)Nc1ccccc1C(F)(F)F (stereo not given)	-10	-12	-10	7	-2	68*
Cc1c(COC(=O)NC(C)C)c(COC(=O)NC(C)C)c2n1CS(=O)(=O)C2	nt	nt	-3	nt	0	nt
Cc1ccc([C@@H]2CC=C(C(=O)O)[C@H](c3ccc(Br)cc3)N2S(=O)(=O)c2ccc(C)cc2)cc1	3	-12	15	5	4	39*
COc1ccc(CCNC(=O)c2cc3cccc(OC)c3oc2=O)cc1OC	-29	-10	19	0	3	6
C#CCN1CC(COc2ccccc2)Oc2cccc(Oc3ccc(C(C)C)cc3)c2S1(=O)=O (stereo not given)	nt	nt	5	nt	1	nt
CC(=O)c1ccc(-c2nnc(CCC(=O)N(C)Cc3cccc4cnccc34)o2)s1	-24	-5	31	2	2	35*
O=C(Nc1ccc(-c2csc(Nc3ccc(Cl)cc3)n2)cc1)c1ccccc1	2	1	51*	2	4	7
COC(=O)C1=C(C)N(Cc2cccc(C(F)(F)F)c2)C(=NCc2ccc(C(F)(F)F)cc2)NC1c1ccc(C(F)(F)F)cc1 (stereo not given)	nt	nt	21	nt	9	nt
CCC1CCCCN1S(=O)(=O)c1ccc(NC(=O)c2ccncc2)cc1 (stereo not given)	20	42*	18	1	12	27
